Columns and labels:
[1] = molecular target: T1, Toll-like receptor 7 (Homo sapiens) (UniProt Q9NYK1); assay: Agonist activity at human TLR7 expressed in HEK293 cells assessed as induction of receptor activation incubated for 6 hrs by NF-kappaB-luciferase reporter gene assay; format: cell-based
T1 sequence (whole entry): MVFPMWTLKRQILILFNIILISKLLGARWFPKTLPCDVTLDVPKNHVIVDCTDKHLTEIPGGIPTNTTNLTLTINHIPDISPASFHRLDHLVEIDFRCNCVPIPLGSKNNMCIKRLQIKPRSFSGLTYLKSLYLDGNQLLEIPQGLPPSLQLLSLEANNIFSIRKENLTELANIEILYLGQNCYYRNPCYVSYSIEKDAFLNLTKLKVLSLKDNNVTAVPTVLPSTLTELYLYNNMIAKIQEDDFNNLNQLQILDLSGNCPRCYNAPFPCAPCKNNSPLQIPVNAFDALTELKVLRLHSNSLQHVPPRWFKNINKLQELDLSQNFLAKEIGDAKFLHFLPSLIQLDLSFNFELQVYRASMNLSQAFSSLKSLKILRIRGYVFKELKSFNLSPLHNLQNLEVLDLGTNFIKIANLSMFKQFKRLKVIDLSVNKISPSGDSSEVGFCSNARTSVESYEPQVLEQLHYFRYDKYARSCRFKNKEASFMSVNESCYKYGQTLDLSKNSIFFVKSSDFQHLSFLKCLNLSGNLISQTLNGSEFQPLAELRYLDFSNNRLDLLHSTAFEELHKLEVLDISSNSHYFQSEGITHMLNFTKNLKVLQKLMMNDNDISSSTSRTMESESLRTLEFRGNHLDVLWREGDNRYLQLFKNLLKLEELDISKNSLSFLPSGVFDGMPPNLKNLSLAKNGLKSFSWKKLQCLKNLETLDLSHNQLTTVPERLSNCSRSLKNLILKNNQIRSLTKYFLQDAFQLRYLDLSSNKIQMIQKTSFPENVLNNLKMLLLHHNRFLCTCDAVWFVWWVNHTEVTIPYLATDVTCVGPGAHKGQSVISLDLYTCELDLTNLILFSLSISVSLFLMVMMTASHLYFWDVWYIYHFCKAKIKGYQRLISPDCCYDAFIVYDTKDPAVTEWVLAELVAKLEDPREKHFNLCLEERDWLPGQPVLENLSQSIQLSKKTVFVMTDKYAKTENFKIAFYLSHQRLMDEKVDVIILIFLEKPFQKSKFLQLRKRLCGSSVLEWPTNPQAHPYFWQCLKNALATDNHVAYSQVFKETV
Procedure, shortened: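 HEK cell-based assay using a wild-type TLR7 expression vector; a parallel TLR8 vector construct served for selectivity. Results are expressed as lowest effective concentration (LEC), averaged over independent experiments where determined two or more times. A separate HEK 293 cytotoxicity (TOX) assay gave CC50 alongside.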

[2] = molecular target: T2, Toll-like receptor 8 (Homo sapiens) (UniProt Q9NR97); assay: Agonist activity at human TLR8 expressed in HEK293 cells assessed as induction of receptor activation incubated for 6 hrs by NF-kappaB-luciferase reporter gene assay; format: cell-based
T2 sequence (whole entry): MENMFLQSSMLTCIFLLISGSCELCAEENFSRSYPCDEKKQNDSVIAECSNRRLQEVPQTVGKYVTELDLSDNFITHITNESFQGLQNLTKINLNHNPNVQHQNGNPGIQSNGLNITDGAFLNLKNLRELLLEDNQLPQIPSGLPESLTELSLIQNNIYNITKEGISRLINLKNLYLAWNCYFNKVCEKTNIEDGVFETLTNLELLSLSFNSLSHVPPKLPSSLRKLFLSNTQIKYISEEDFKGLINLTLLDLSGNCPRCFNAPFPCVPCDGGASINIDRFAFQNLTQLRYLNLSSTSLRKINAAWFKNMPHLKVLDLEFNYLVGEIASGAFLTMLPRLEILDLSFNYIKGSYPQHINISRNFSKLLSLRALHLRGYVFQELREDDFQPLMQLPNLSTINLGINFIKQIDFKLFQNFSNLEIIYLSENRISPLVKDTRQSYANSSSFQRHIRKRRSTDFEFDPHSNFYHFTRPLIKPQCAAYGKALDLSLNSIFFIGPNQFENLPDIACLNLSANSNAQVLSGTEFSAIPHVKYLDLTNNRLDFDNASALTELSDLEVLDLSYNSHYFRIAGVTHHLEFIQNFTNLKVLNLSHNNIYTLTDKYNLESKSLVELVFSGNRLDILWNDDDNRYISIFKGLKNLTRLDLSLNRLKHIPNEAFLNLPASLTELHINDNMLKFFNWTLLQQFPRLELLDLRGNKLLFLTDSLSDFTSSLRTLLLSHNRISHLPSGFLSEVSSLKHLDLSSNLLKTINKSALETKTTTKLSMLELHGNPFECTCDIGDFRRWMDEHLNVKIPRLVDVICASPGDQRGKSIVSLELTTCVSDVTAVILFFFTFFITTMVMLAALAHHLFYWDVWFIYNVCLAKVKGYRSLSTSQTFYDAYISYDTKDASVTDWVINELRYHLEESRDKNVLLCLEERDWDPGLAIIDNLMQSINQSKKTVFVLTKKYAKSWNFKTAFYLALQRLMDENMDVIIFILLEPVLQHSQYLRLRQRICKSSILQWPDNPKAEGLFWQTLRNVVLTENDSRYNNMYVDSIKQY

[3] = molecular target: T1, Toll-like receptor 7 (Homo sapiens); assay: Agonist activity at TLR7 in human PBMC assessed as suppression of HCV replicon replication in human HuH7 luc/neo cells harboring RNA encoding bicistronic expression construct comprising wild type HCV type 1b NS3-NS5B regions exposed to conditioned media from compound treated PBMCs after 24 hrs by luciferase reporter gene assay; format: cell-based
Procedure, shortened: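 Human PBMCs were incubated with compound. Their medium was then transferred onto an HCV replicon system, so the antiviral read-out reflects interferon and cytokines the PBMCs induced. Values are reported as lowest effective concentration (LEC), averaged when determined in two or more independent experiments.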

[4] = Cytotoxicity against HEK293 cells assessed as reduction in cell viability after 6 hrs by ATP lite assay; format: cell-based; settings: human
[5] = molecular target: Voltage-gated inwardly rectifying potassium channel KCNH2 (Homo sapiens, UniProt Q12809); assay: Inhibition of radioligand binding to human ERG expressed in HEK293 cell membranes by scintillation counting method
[6] = Metabolic stability in mouse liver microsomes assessed as compound metabolized at 1 uM after 15 mins; format: ADME, microsome; settings: read-out: Drug metabolism
Procedure, shortened: (§1)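 Mouse (M) or human (H) liver microsomes incubated with compound at 1 μM; percent metabolized after 15 min.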

[7] = Metabolic stability in human liver microsomes assessed as compound metabolized at 1 uM after 15 mins; format: ADME, microsome; settings: read-out: Drug metabolism; procedure, shortened: as §1
[8] = system: HepG2; assay: Cytotoxicity against human HepG2 cells; format: cell-based

Chain of Voltage-gated inwardly rectifying potassium channel KCNH2 (Q12809 whole entry): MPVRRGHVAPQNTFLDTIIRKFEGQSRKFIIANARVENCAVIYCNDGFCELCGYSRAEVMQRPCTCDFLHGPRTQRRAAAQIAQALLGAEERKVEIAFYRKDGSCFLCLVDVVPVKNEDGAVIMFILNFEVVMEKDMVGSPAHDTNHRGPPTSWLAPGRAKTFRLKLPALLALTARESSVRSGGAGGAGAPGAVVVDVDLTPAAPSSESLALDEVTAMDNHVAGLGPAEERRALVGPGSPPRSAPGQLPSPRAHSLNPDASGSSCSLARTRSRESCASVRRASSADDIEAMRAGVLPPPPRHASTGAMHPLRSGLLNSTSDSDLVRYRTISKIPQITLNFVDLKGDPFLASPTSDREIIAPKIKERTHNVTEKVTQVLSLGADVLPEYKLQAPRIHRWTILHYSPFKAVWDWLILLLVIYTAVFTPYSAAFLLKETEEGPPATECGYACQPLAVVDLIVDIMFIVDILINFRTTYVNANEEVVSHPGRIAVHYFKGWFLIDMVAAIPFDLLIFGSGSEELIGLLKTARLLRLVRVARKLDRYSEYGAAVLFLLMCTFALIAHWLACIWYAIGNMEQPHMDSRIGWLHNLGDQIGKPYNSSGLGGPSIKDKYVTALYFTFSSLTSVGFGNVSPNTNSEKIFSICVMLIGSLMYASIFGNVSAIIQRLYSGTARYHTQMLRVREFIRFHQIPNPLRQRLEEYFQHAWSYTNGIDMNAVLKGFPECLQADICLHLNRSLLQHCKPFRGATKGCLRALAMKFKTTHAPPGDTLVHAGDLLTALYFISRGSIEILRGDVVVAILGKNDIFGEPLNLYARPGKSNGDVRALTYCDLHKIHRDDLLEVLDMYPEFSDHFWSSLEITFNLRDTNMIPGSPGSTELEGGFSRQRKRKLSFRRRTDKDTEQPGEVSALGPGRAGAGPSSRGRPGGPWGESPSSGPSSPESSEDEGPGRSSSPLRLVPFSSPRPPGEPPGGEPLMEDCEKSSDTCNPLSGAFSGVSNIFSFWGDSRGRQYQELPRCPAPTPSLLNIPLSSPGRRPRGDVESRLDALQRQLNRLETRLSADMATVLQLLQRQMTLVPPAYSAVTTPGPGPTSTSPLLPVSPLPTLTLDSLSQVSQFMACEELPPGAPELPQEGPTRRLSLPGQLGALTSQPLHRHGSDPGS

Row | Structure (SMILES) | MEC [1] | MEC [2] | MEC [3] | CC50 at 6 h [4] | IC50 [5] | metabolised at 0.25 h, 1 µM [6] | metabolised at 0.25 h, 1 µM [7] | EC20 [8]
1 | CCCC[C@@H](CCO)Nc1nc(N)nc2ccc(OC)cc12 | 1.85 µM | 2.81 µM | 0.88 µM | > 24 µM | 6 µM | 97% | 25% | –
2 | CCC[C@@H](CCO)Nc1nc(N)nc2ccc(OC)cc12 | 11.8 µM | 2.97 µM | – | > 24 µM | – | – | – | –
3 | CCC[C@@H](CCO)Nc1nc(N)nc2ccc(C)cc12 | 0.54 µM | 0.45 µM | 0.39 µM | > 24 µM | 7.2 µM | 97% | 21% | –
4 | CCCC[C@@H](CCO)Nc1nc(N)nc2cc(OC)ccc12 | 0.16 µM | 0.16 µM | 0.04 µM | > 24 µM | – | 80% | 37% | –
5 | CCCC[C@@H](CCO)Nc1nc(N)nc2ccccc12 | 0.08 µM | 0.08 µM | 0.02 µM | > 24 µM | 2.7 µM | 82% | 45% | –
6 | CCC[C@@H](CCO)Nc1nc(N)nc2cc(F)ccc12 | 0.11 µM | 0.04 µM | 4.8 µM | > 24 µM | 9.1 µM | 100% | 13% | –
7 | CCC[C@H](CO)Nc1nc(N)nc2ccccc12 | > 25 µM | 0.57 µM | 2.36 µM | > 24 µM | – | – | – | –
8 | CCC[C@@H](CCO)Nc1nc(N)nc2ccc(F)cc12 | 1.05 µM | 0.42 µM | – | > 24 µM | – | 47% | 22% | –
9 | CCCC[C@@H](CCO)Nc1nc(N)nc2ccc(F)cc12 | 1.59 µM | 0.42 µM | 0.37 µM | > 24 µM | 5.8 µM | 63% | 33% | –
10 | CC[C@H](C)[C@@H](CO)Nc1nc(N)nc2ccccc12 | 1.34 µM | 0.08 µM | 0.14 µM | > 24 µM | – | – | – | –
11 | CCC[C@@H](CCO)Nc1nc(N)nc2cccc(F)c12 | 0.22 µM | 0.02 µM | – | > 24 µM | 8.9 µM | 47% | 62% | –
12 | CCCC[C@@H](CCO)Nc1nc(N)nc2cccc(F)c12 | 0.34 µM | 0.1 µM | 0.06 µM | > 24 µM | > 10 µM | 25% | 87% | 13.2 µM
13 | CCCC[C@@H](CCO)Nc1nc(N)nc2cccc(C)c12 | 0.14 µM | 0.06 µM | 0.02 µM | > 24 µM | 0.6 µM | 82% | 67% | –
14 | CCCCNc1nc(N)nc2ccccc12 | 0.16 µM | 0.06 µM | 0.03 µM | > 24 µM | – | – | – | –
15 | CCCC[C@@H](CCO)Nc1nc(N)nc2ccc(C)cc12 | 0.44 µM | 0.25 µM | 0.14 µM | > 24 µM | 5.4 µM | 99% | 24% | –
16 | CCCC[C@@H](CO)Nc1nc(N)nc2ccccc12 | 0.24 µM | 0.02 µM | 0.04 µM | > 24 µM | – | – | – | –
17 | CCCC[C@@H](CCO)Nc1nc(N)nc2cc(F)ccc12 | 0.04 µM | 0.03 µM | 0.04 µM | > 24 µM | – | 91% | 39% | –
18 | CCCC[C@H](CO)Nc1nc(N)nc2ccccc12 | 22.5 µM | 0.05 µM | 0.16 µM | > 24 µM | – | – | – | –
19 | CCC[C@@H](CCO)Nc1nc(N)nc2cccc(C)c12 | 0.22 µM | 0.14 µM | – | > 24 µM | 5.5 µM | 88% | 44% | –
20 | CCCC[C@@H](CCO)Nc1nc(N)nc2c(F)cccc12 | 0.11 µM | 0.16 µM | 0.05 µM | > 24 µM | 4.47 µM | 98% | 76% | –
21 | CCC[C@@H](CO)Nc1nc(N)nc2ccccc12 | 0.46 µM | 0.01 µM | 0.04 µM | > 24 µM | – | – | – | –
22 | CCC[C@@H](CCO)Nc1nc(N)nc2cc(C)ccc12 | 0.06 µM | 0.05 µM | 0.39 µM | > 24 µM | 8.1 µM | 87% | 44% | –
23 | CC(C)C[C@@H](CO)Nc1nc(N)nc2ccccc12 | 3.18 µM | 0.45 µM | 0.71 µM | > 24 µM | – | – | – | –
24 | CC(C)C[C@@H](CCO)Nc1nc(N)nc2ccccc12 | 1.83 µM | 0.69 µM | 0.55 µM | > 24 µM | – | – | – | –
25 | CC[C@@H](CO)Nc1nc(N)nc2ccccc12 | 3.9 µM | 0.19 µM | 2.3 µM | > 24 µM | – | – | – | –
26 | CCCC[C@@H](CCO)Nc1nc(N)nc2cc(C)ccc12 | 0.03 µM | 0.06 µM | 0.02 µM | > 24 µM | 1.8 µM | 98% | 70% | –
27 | CCC[C@@H](CCO)Nc1nc(N)nc2ccccc12 | 0.2 µM | 0.11 µM | 0.38 µM | > 24 µM | 6.8 µM | 72% | 23% | –
